Data reported in ChEMBL document CHEMBL3526041, “Absorption, metabolism and excretion of [(14)C]mirabegron (YM178), a potent and selective β(3)-adrenoceptor agonist, after oral administration to healthy male volunteers” (Drug Metab Dispos, 2012).

Key:
Homo sapiens [1] = assay: Toxicity in healthy human assessed as ECG parameter at 160 mg, po as single dose; type: organism-based; set-up: dosed compound name [14C]Mirabegron; settings: in vivo
Method in brief: (§1)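 Safety in the four dosed men was followed throughout admission: 12-lead ECGs, vital signs, hematology, biochemistry, urinalysis, and physical examinations after a single oral 160 mg [14C]mirabegron solution.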

Homo sapiens [2] = assay: Toxicity in healthy human assessed as changes in physical signs at 160 mg, po as single dose; type: organism-based; set-up: dosed compound name [14C]Mirabegron; settings: in vivo; method in brief: as §1
[3] = Drug recovery in healthy human feces at 160 mg, po as single dose measured up to 96 hrs; type: ADME, organism-based; set-up: dosed compound name [14C]Mirabegron; settings: in vivo
Method in brief: (§2)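 One oral dose of 160 mg [14C]mirabegron (1.85 MBq) given as a solution to four healthy men. Urine and feces were collected to 408 h; feces were homogenized and combusted. Expired air was trapped in hyamine hydroxide at set times to 96 h. All samples were counted by liquid scintillation. Cumulative excretion is given as % of administered radioactivity, mean ± S.D., n=4.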

Blood [4] = assay: AUC (infinity) as total radioactivity in healthy human whole blood at 160 mg, po as single dose; type: ADME, organism-based; set-up: dose 160 mg, time infinity, route oral, dosed compound name [14C]Mirabegron; settings: in vivo
Method in brief: (§3)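 Four healthy men fasted overnight, then took one oral dose of 160 mg mirabegron containing 1.85 MBq [14C]mirabegron, dissolved in 20 mM sodium citrate pH 4.5. Blood was drawn into lithium heparin tubes from 0 to 168 h. Total radioactivity in whole blood and plasma was counted by liquid scintillation. Unchanged drug in plasma was measured by validated LC-MS/MS (1–500 ng/ml). Parameters were derived noncompartmentally; values are mean ± S.D., n=4.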

Homo sapiens [5] = assay: Toxicity in healthy human assessed as changes in clinical lab values at 160 mg, po as single dose; type: organism-based; set-up: dosed compound name [14C]Mirabegron; settings: in vivo; method in brief: as §1
Plasma [6] = assay: Terminal elimination phase half life as total radioactivity in healthy human plasma at 160 mg, po as single dose; type: ADME, organism-based; set-up: dosed compound name [14C]Mirabegron; settings: in vivo; method in brief: as §3
[7] = Drug recovery in healthy human urine at 160 mg, po as single dose measured up to 408 hrs; type: ADME, organism-based; set-up: dosed compound name [14C]Mirabegron; method in brief: as §2
Blood [8] = assay: Terminal elimination phase half life as total radioactivity in healthy human whole blood at 160 mg, po as single dose; type: ADME, organism-based; set-up: dosed compound name [14C]Mirabegron; settings: in vivo; method in brief: as §3
[9] = Drug recovery in healthy human expired air at 160 mg, po as single dose measured up to 96 hrs; type: ADME, organism-based; set-up: dosed compound name [14C]Mirabegron; settings: in vivo; method in brief: as §2
Homo sapiens [10] = assay: Toxicity in healthy human assessed as vital signs at 160 mg, po as single dose; type: organism-based; set-up: dosed compound name [14C]Mirabegron; settings: in vivo; method in brief: as §1
Plasma [11] = assay: Cmax as total radioactivity in healthy human plasma at 160 mg, po as single dose; type: ADME, organism-based; set-up: dose 160 mg, route oral, dosed compound name [14C]Mirabegron; settings: in vivo; method in brief: as §3
Blood [12] = assay: Cmax as total radioactivity in healthy human whole blood at 160 mg, po as single dose; type: ADME, organism-based; set-up: dose 160 mg, route oral, dosed compound name [14C]Mirabegron; settings: in vivo; method in brief: as §3
Blood [13] = assay: Tmax as total radioactivity in healthy human whole blood at 160 mg, po as single dose; type: ADME, organism-based; set-up: dosed compound name [14C]Mirabegron; settings: in vivo; method in brief: as §3
[14] = Drug recovery in healthy human feces at 160 mg, po as single dose measured up to 408 hrs; type: ADME, organism-based; set-up: dosed compound name [14C]Mirabegron; settings: in vivo; method in brief: as §2
Plasma [15] = assay: Tmax as total radioactivity in healthy human plasma at 160 mg, po as single dose; type: ADME, organism-based; set-up: dosed compound name [14C]Mirabegron; settings: in vivo; method in brief: as §3
Plasma [16] = assay: AUC (infinity) as total radioactivity in healthy human plasma at 160 mg, po as single dose; type: ADME, organism-based; set-up: dose 160 mg, route oral, time infinity, dosed compound name [14C]Mirabegron; settings: in vivo; method in brief: as §3
[17] = Drug recovery in healthy human plasma at 160 mg, po as single dose measured at 12 hrs; settings: in vivo
[18] = Drug recovery in healthy human urine at 160 mg, po as single dose measured up to 96 hrs; type: ADME, organism-based; set-up: dosed compound name [14C]Mirabegron; settings: in vivo; method in brief: as §2
Homo sapiens [19] = assay: Total drug recovery in healthy human at 160 mg, po as single dose measured up to 408 hrs; type: ADME, organism-based; set-up: dosed compound name [14C]Mirabegron; settings: in vivo; method in brief: as §2
[20] = Terminal elimination phase half life as total radioactivity in healthy human urine at 160 mg, po as single dose; type: ADME, organism-based; set-up: dosed compound name [14C]Mirabegron; settings: in vivo
Method in brief: (§4)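 Same single oral 160 mg [14C]mirabegron solution in four fasted healthy men. Urine was collected over 0–6, 6–12 and 12–24 h, then in 24-h intervals to 408 h. Radioactivity was measured by scintillation counting. Unchanged drug was measured by LC-MS/MS (2–1000 ng/ml). Half-life came from log-linear regression of the terminal phase, and renal clearance was also calculated.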

Plasma [21] = assay: Drug recovery in healthy human plasma treated with [14C]mirabegron at 160 mg, po as single dose measured at 2 hrs; type: ADME, organism-based; set-up: dosed compound name [14C]Mirabegron; settings: in vivo
Method in brief: (§5)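 Plasma taken at 2, 4, 8 and 12 h from the four subjects was pooled at each time point, with dichlorvos added. Pools underwent solid-phase extraction, then HPLC with fractions counted by low-level liquid scintillation. Each peak is expressed as % of the radioactivity injected onto HPLC.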

Plasma [22] = assay: Drug recovery in healthy human plasma treated with [14C]mirabegron at 160 mg, po as single dose measured at 12 hrs; type: ADME, organism-based; set-up: dosed compound name [14C]Mirabegron; settings: in vivo; method in brief: as §5
[23] = Drug recovery in healthy human urine treated with [14C]mirabegron at 160 mg, po as single dose measured up to 48 hrs; type: ADME, organism-based; set-up: dosed compound name [14C]Mirabegron; settings: in vivo
Method in brief: (§6)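 Urine was collected at 0–6, 6–12, 12–24 and 24–48 h after a single oral 160 mg [14C]mirabegron dose in four men, with dichlorvos added. Samples underwent solid-phase extraction and radio-HPLC (C18, 40°C), with eluate fractions counted by scintillation. Each peak, as a percentage of eluted radioactivity, was converted to % of dose without recovery correction; mean ± S.D.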

Plasma [24] = assay: Drug recovery in healthy human plasma treated with [14C]mirabegron at 160 mg, po as single dose measured at 8 hrs; type: ADME, organism-based; set-up: dosed compound name [14C]Mirabegron; settings: in vivo; method in brief: as §5
Plasma [25] = assay: Drug recovery in healthy human plasma treated with [14C]mirabegron at 160 mg, po as single dose measured at 4 hrs; type: ADME, organism-based; set-up: dosed compound name [14C]Mirabegron; settings: in vivo; method in brief: as §5
[26] = Apparent oral clearance in healthy human plasma at 160 mg, po as single dose; type: ADME, organism-based; set-up: dosed compound name [14C]Mirabegron; method in brief: as §3
[27] = Apparent volume of distribution during terminal phase in healthy human plasma at 160 mg, po as single dose; type: ADME, organism-based; set-up: dosed compound name [14C]Mirabegron; settings: read-out: Vz/F; method in brief: as §3
[28] = Cmax in healthy human plasma at 160 mg, po as single dose; type: ADME, organism-based; set-up: dose 160 mg, route oral, dosed compound name [14C]Mirabegron; method in brief: as §3
[29] = Absolute oral bioavailability in dog at 0.5 mg/kg; type: ADME, organism-based, Canis lupus familiaris; set-up: dosed compound name [14C]Mirabegron; settings: in vivo
[30] = Absolute oral bioavailability in dog at 0.25 mg/kg; type: ADME, organism-based, Canis lupus familiaris; set-up: dosed compound name [14C]Mirabegron; settings: in vivo
[31] = Absolute oral bioavailability in rat at 30 mg/kg; type: ADME, organism-based; set-up: dosed compound name [14C]Mirabegron; settings: in vivo
Plasma [32] = assay: Drug recovery in healthy human plasma at 160 mg, po as single dose measured at 2 hrs; type: ADME, organism-based; set-up: dosed compound name [14C]Mirabegron; settings: in vivo; method in brief: as §5
Plasma [33] = assay: Drug recovery in healthy human plasma at 160 mg, po as single dose measured at 12 hrs; type: ADME, organism-based; set-up: dosed compound name [14C]Mirabegron; settings: in vivo; method in brief: as §5
Plasma [34] = assay: Drug recovery in healthy human plasma at 160 mg, po as single dose measured at 4 hrs; type: ADME, organism-based; set-up: dosed compound name [14C]Mirabegron; settings: in vivo; method in brief: as §5
[35] = Terminal elimination phase half life in healthy human plasma at 160 mg, po as single dose; type: ADME, organism-based; set-up: dosed compound name [14C]Mirabegron; settings: read-out: beta t1/2 (converted); method in brief: as §3
[36] = AUC (infinity) in healthy human plasma at 160 mg, po as single dose; type: ADME, organism-based; set-up: dose 160 mg, route oral, time infinity, dosed compound name [14C]Mirabegron; method in brief: as §3
[37] = Absolute oral bioavailability in dog at 1 mg/kg; type: ADME, organism-based, Canis lupus familiaris; set-up: dosed compound name [14C]Mirabegron; settings: in vivo
[38] = Absolute oral bioavailability in rat at 3 mg/kg; type: ADME, organism-based; set-up: dosed compound name [14C]Mirabegron; settings: in vivo
[39] = Terminal elimination phase half life in healthy human urine at 160 mg, po as single dose; type: ADME, organism-based; set-up: dosed compound name [14C]Mirabegron; settings: read-out: beta t1/2 (converted); method in brief: as §4
[40] = Tmax in healthy human plasma at 160 mg, po as single dose; type: ADME, organism-based; set-up: dosed compound name [14C]Mirabegron; method in brief: as §3
[41] = Drug recovery in healthy human urine at 160 mg, po as single dose measured up to 48 hrs; type: ADME, organism-based; set-up: dosed compound name [14C]Mirabegron; settings: read-out: Compound recovery; method in brief: as §6
Plasma [42] = assay: Drug recovery in healthy human plasma at 160 mg, po as single dose measured at 8 hrs; type: ADME, organism-based; set-up: dosed compound name [14C]Mirabegron; settings: in vivo; method in brief: as §5
[43] = Renal clearance in healthy human plasma at 160 mg, po as single dose; type: ADME, organism-based, Kidney; set-up: dosed compound name [14C]Mirabegron; method in brief: as §4
[44] = Absolute oral bioavailability in rat at 10 mg/kg; type: ADME, organism-based; set-up: dosed compound name [14C]Mirabegron; settings: in vivo

For `Nc1nc(CC(=O)N[14c]2[14cH][14cH][14c](CCNC[C@H](O)c3ccccc3)[14cH][14cH]2)cs1`, the Activity (Homo sapiens [1]) was “Non-toxic”, the Activity (Homo sapiens [2]) was “Non-toxic” and the Radiolabel recovery [3] was 29.3%. The AUC (Blood [4]) was 13.896 µg·h/mL, the Activity (Homo sapiens [5]) was “Non-toxic” and the “beta t1/2” value (Plasma [6]) was 28.2 h. The Radiolabel recovery ([7]; in vivo) was 55%, the “beta t1/2” value (Blood [8]) was 30.5 h and the Radiolabel recovery [9] was “Below limit of detection”. The Activity (Homo sapiens [10]) was “Non-toxic”, the Cmax (Plasma [11]) was 0.879 µg/mL and the Cmax (Blood [12]) was 0.777 µg/mL. It also gave a Tmax (Blood [13]) of 2.13 h, a Radiolabel recovery [14] of 34.2% and a Tmax (Plasma [15]) of 2.25 h. For the same compound, the AUC (Plasma [16]) was 10.443 µg·h/mL, the Radiolabel recovery [17] was “metabolite_not_detected” and the Radiolabel recovery [18] was 48.7%. For the same compound, the Radiolabel recovery (Homo sapiens [19]) was 89.2% and the “beta t1/2” value [20] was 84.5 h.
With `Nc1nc(CC(=O)Nc2ccc(CC(=O)O)cc2)cs1.O=C(O)C(F)(F)F` the Compound recovery (Plasma [21]) was 2.2%, the Compound recovery (Plasma [22]) was “Below limit of detection” and the Compound recovery [23] was 1.3%. The Compound recovery (Plasma [24]) was “Below limit of detection” and the Compound recovery (Plasma [25]) was 1.4%.
For `CC(=O)Nc1ccc(CC(=O)O)cc1` [ACTARIT], the Compound recovery (Plasma [21]) was “Below limit of detection”, the Compound recovery (Plasma [22]) was “Below limit of detection” and the Compound recovery [23] was 0.6%. For the same compound, the Compound recovery (Plasma [24]) was “Below limit of detection” and the Compound recovery (Plasma [25]) was “Below limit of detection”.
Compound `Nc1nc(CC(=O)Nc2ccc(CCNC[C@H](O)c3ccccc3)cc2)cs1` [MIRABEGRON] has a CL/F [26] of 1180 mL/min, a Vd/F [27] of 4820 L and a Cmax [28] of 0.371 µg/mL. It also gave a bioavailability [29] of 64.6%, a bioavailability [30] of 41.8% and a dose excreted at 408 h ([7]; read-out: Compound recovery) of 25%. It also gave a bioavailability [31] of 75.7%, a Compound recovery (Plasma [32]) of 46.4% and a Compound recovery (Plasma [33]) of 31%. For the same compound, the Compound recovery (Plasma [34]) was 30.9%, the half-life [35] was 47.9 h and the AUC(0-inf) [36] was 2.29 µg·h/mL. The bioavailability [37] was 77.1%, the bioavailability [38] was 23% and the half-life [39] was 72.9 h. For the same compound, the Tmax [40] was 1 h, the dose excreted at 48 h [41] was 18.4% and the Compound recovery (Plasma [42]) was 28.6%. The CL renal [43] was 295 mL/min and the bioavailability [44] was 48.4%.
